These results are taken from ChEMBL document CHEMBL3414560, “Discovery of 4-(dihydropyridinon-3-yl)amino-5-methylthieno[2,3-d]pyrimidine derivatives as potent Mnk inhibitors: synthesis, structure-activity relationship analysis and biological evaluation” (Eur J Med Chem, 2015).

For orientation: GI50 means the concentration giving 50% growth inhibition. A lower GI50 goes with more potent growth inhibition. A word on the inhibition: it is the change of the read-out against control, counted positive when it falls. As usually defined, the Ki is the dissociation constant of the complex between target and ligand, obtained from inhibition or displacement. A lower Ki goes with a stronger hold on the target.

Assay [1] deals with MV4-11. Put plainly: Induction of apoptosis in human MV4-11 cells assessed as induction of PARP cleavage expression at 10 uM after 24 hrs by Western blotting method. In kind it is functional, cell-based. Put shortly: (§1)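 MV-4-11 cells in RPMI-1640 with 10% FBS, exposed 24 h (DMSO diluent control); Western blot probing Mnk1, eIF4E, p-eIF4E Ser209, Bcl-2, Mcl-1, cyclin D1, PARP, cleaved PARP; β-actin as loading control; HRP-conjugated anti-mouse/anti-rabbit IgG secondaries.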
Background: Immunoblotting shows a protein as a band on a membrane.

In assay [2] the test system is MV4-11. Kind of assay: Induction of apoptosis in human MV4-11 cells assessed as viable cells level at 10 uM after 24 hrs by FITC annexin-V/PI staining based flow cytometry (reference value: 91.49%). The assay is classed as functional. Put shortly: (§2)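 MV-4-11 cells seeded at 8 × 10^4, overnight at 37 °C, 5% CO2, then treated 24 h (DMSO diluent control); pellets collected (300 × g, 5 min), stained with FITC annexin V/PI kit and analysed by flow cytometry within 1 h; apoptotic = annexin V+/PI− plus annexin V+/PI+ cells.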

Assay [3] concerns MV4-11. Put plainly: Reduction in cyclin D1 expression in human MV4-11 cells at 10 uM after 24 hrs by Western blotting method. In kind it is functional, cell-based. Put shortly:
(§3)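 MV-4-11 AML cells grown in RPMI-1640 with 10% FBS, treated 24 h at the stated concentration against a DMSO diluent control. Lysates probed by Western blot for cyclin D1, with β-actin as loading control and HRP-conjugated anti-mouse/anti-rabbit IgG secondaries.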

The test system of assay [4] is MV4-11. Kind of assay: Induction of apoptosis in human MV4-11 cells assessed as early apoptotic cells level at 10 uM after 24 hrs by FITC annexin-V/PI staining based flow cytometry (reference value: 3.02%). In kind it is functional. The method in brief:
as §2
In general terms: In flow cytometry, cells or beads pass a laser one at a time.

Assay [5] has as its system MV4-11. Put plainly: Induction of apoptosis in human MV4-11 cells at 10 uM after 24 hrs by FITC annexin-V/PI staining based flow cytometry. The assay is classed as functional. Put shortly:
as §2

The subject of assay [6] is MV4-11. Put plainly: Growth inhibition of human MV4-11 cells after 72 hrs by resazurin assay. In kind it is functional. Particulars: MV4-11, 72 h. For orientation: Alamar Blue is a resazurin reagent that responds to reducing activity.
Assay [7] deals with MV4-11. Put plainly: Induction of cell cycle arrest in human MV4-11 cells assessed as accumulation at S phase at 10 uM after 24 hrs by FITC propidium iodide staining based flow cytometry (reference value: 16.7%). The assay is classed as functional.
Assay [8] concerns MV4-11. Kind of assay: Induction of caspase-3/7 activation in human MV4-11 cells at 10 uM after 24 hrs. In kind it is functional, cell-based. Put shortly: (§4)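 MV-4-11 cells treated 24 h, DMSO diluent as control; caspase-3/7 activity measured with Apo-ONE homogeneous caspase-3/7 kit per manufacturer, read on plate reader; expressed as relative activity.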
The test system of assay [9] is MV4-11. Put plainly: Induction of cell cycle arrest in human MV4-11 cells assessed as accumulation at subG1 phase at 10 uM after 24 hrs by FITC propidium iodide staining based flow cytometry (reference value: 7.7%). In kind it is functional.
For assay [10], the system named is MV4-11. Put plainly: Induction of cell cycle arrest in human MV4-11 cells assessed as accumulation at G2/M phase at 10 uM after 24 hrs by FITC propidium iodide staining based flow cytometry (reference value: 17.5%). In kind it is functional.
The target in assay [11] is T1, MAP kinase-interacting serine/threonine-protein kinase 1 (Homo sapiens, UniProt Q9BUB5). The conditions noted are these: MV4-11, 10 uM.
Target sequence in this assay (Q9BUB5 whole entry, looked up): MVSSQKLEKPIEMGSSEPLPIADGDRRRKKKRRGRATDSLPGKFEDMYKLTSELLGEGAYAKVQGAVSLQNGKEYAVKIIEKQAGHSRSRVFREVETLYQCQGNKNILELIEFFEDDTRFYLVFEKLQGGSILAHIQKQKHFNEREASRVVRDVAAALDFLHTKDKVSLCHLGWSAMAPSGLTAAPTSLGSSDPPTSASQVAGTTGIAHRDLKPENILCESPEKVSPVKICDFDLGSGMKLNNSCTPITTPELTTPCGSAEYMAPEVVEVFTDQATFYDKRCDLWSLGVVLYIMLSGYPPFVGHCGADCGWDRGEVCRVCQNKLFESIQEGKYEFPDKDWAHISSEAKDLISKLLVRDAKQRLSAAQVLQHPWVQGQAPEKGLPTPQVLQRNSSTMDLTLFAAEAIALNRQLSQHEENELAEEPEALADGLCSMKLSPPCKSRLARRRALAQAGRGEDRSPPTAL
For assay [12], the system named is MV4-11. Kind of assay: Induction of cell cycle arrest in human MV4-11 cells assessed as accumulation at G1 phase at 10 uM after 24 hrs by FITC propidium iodide staining based flow cytometry (reference value: 58.1%). The assay is classed as functional.
Assay [13] has as its system MV4-11. Kind of assay: Induction of apoptosis in human MV4-11 cells assessed as reduction in Mcl1 expression at 10 uM after 24 hrs by Western blotting method. The assay is classed as functional, cell-based. The method in brief:
as §1

The subject of assay [14] is MV4-11. Kind of assay: Induction of apoptosis in human MV4-11 cells assessed as necrotic cells level at 10 uM after 24 hrs by FITC annexin-V/PI staining based flow cytometry (reference value: 0.1%). The assay is classed as functional. Put shortly:
as §2

Assay [15] has as its system MV4-11. Kind of assay: Induction of apoptosis in human MV4-11 cells assessed as late apoptotic cells level at 10 uM after 24 hrs by FITC annexin-V/PI staining based flow cytometry (reference value: 5.4%). In kind it is functional. Put shortly:
as §2

The subject of assay [16] is MV4-11. Kind of assay: Induction of apoptosis in human MV4-11 cells assessed as early apoptotic cells level at 20 uM after 24 hrs by FITC annexin-V/PI staining based flow cytometry (reference value: 3.02%). In kind it is functional. The method in brief:
as §2

Assay [17] concerns the target RAC-alpha serine/threonine-protein kinase (Homo sapiens) (UniProt P31749). Kind of assay: Inhibition of PKBalpha (unknown origin) assessed as reduction in kinase activity at 10 uM using ATP.
Assay [18] has as its system MV4-11. Put plainly: Induction of apoptosis in human MV4-11 cells assessed as necrotic cells level at 20 uM after 24 hrs by FITC annexin-V/PI staining based flow cytometry (reference value: 0.1%). In kind it is functional. Put shortly: as §2
Assay [19] addresses Mitogen-activated protein kinase 1 (Homo sapiens) (UniProt P28482). Put plainly: Inhibition of MAPK1 (unknown origin) assessed as reduction in kinase activity at 10 uM using ATP.
Assay [20] concerns MV4-11. Put plainly: Effect on total Mnk1 protein level in human MV4-11 cells at 20 uM after 24 hrs by Western blotting method. In kind it is functional, cell-based. Put shortly:
as §1

Assay [21] has as its target CDK2/Cyclin A2 (Homo sapiens) (UniProt P24941+P20248). Kind of assay: Inhibition of CDK2/cyclinA (unknown origin) assessed as reduction in kinase activity at 10 uM using ATP. In kind it is protein-complex assay.
Assay [22] concerns the target Serine/threonine-protein kinase pim-1 (Homo sapiens) (UniProt P11309). Kind of assay: Inhibition of PIM1 (unknown origin) assessed as reduction in kinase activity at 10 uM using ATP.
Assay [23] relates to MV4-11. Put plainly: Induction of cell cycle arrest in human MV4-11 cells assessed as accumulation at subG1 phase at 20 uM after 24 hrs by FITC propidium iodide staining based flow cytometry (reference value: 7.7%). In kind it is functional.
For assay [24], the system named is MV4-11. Kind of assay: Effect on total eIF4E protein level in human MV4-11 cells at 20 uM after 24 hrs by Western blotting method. In kind it is functional, cell-based. The method in brief:
as §1

For assay [25], the target named is Receptor-type tyrosine-protein kinase FLT3 (Homo sapiens) (UniProt P36888). Put plainly: Inhibition of FLT3 (unknown origin) assessed as reduction in kinase activity at 10 uM using ATP.
Chain of Receptor-type tyrosine-protein kinase FLT3 (Homo sapiens) (P36888 whole entry): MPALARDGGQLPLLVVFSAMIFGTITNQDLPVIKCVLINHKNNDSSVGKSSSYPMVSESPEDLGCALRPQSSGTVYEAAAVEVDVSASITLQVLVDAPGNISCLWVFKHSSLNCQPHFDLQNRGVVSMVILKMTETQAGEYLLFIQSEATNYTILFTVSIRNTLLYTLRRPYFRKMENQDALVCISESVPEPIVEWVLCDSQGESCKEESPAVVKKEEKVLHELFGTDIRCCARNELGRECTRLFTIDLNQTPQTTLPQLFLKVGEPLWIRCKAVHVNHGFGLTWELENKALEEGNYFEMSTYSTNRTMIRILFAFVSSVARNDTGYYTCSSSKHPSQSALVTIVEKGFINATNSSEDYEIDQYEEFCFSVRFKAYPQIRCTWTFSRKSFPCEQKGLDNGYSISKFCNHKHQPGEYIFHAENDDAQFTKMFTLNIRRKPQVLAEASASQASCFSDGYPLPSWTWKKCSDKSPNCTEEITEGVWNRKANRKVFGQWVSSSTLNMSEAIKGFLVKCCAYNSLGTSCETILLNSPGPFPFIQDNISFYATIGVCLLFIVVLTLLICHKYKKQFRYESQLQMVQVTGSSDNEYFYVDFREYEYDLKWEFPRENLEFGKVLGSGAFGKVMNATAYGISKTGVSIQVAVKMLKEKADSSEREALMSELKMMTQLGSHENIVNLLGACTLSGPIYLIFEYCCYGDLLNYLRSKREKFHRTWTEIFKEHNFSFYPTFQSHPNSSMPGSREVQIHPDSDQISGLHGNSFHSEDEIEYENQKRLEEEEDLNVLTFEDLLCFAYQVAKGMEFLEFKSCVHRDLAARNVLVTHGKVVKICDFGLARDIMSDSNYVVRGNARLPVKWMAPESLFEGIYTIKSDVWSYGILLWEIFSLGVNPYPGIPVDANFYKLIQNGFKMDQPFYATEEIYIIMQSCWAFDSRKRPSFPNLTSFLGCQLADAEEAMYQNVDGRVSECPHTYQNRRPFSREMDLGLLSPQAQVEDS
In assay [26] the test system is MV4-11. Kind of assay: Induction of cell cycle arrest in human MV4-11 cells assessed as accumulation at S phase at 20 uM after 24 hrs by FITC propidium iodide staining based flow cytometry (reference value: 16.7%). The assay is classed as functional.
For assay [27], the target named is T1, MAP kinase-interacting serine/threonine-protein kinase 1. Kind of assay: Inhibition of Mnk1 (unknown origin) pre-incubated for 10 mins before eIF4E peptide substrate addition by ADP-Glo kinase assay.
Target sequence in this assay (Q9BUB5 whole entry): as the sequence (Q9BUB5 whole entry, looked up) above
The target of assay [28] is Mitogen-activated protein kinase 14 (Homo sapiens) (UniProt Q16539). Put plainly: Inhibition of SAPK2a (unknown origin) assessed as reduction in kinase activity at 10 uM using ATP.
Chain of Mitogen-activated protein kinase 14 (Homo sapiens) (Q16539 whole entry): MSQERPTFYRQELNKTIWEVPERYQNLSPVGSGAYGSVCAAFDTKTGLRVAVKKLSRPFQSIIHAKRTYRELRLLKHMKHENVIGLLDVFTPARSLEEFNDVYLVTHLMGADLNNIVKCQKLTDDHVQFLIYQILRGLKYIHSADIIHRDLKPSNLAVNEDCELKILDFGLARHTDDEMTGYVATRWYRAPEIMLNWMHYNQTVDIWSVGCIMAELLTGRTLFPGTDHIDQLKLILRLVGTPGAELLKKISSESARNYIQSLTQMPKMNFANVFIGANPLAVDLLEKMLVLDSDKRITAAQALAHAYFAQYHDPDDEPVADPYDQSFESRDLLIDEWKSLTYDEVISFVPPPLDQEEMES
The subject of assay [29] is MV4-11. Put plainly: Induction of apoptosis in human MV4-11 cells assessed as reduction in Mcl1 expression at 20 uM after 24 hrs by Western blotting method. The assay is classed as functional, cell-based. Put shortly: as §1
For assay [30], the system named is MV4-11. Put plainly: Induction of cell cycle arrest in human MV4-11 cells assessed as accumulation at G1 phase at 20 uM after 24 hrs by FITC propidium iodide staining based flow cytometry (reference value: 58.1%). The assay is classed as functional.
Assay [31] concerns MV4-11. Put plainly: Induction of apoptosis in human MV4-11 cells assessed as viable cells level at 20 uM after 24 hrs by FITC annexin-V/PI staining based flow cytometry (reference value: 91.49%). The assay is classed as functional. Put shortly:
as §2

The test system of assay [32] is MV4-11. Put plainly: Induction of apoptosis in human MV4-11 cells assessed as induction of PARP cleavage expression at 20 uM after 24 hrs by Western blotting method. In kind it is functional, cell-based. Put shortly: as §1
In assay [33] the test system is MV4-11. Kind of assay: Induction of apoptosis in human MV4-11 cells assessed as late apoptotic cells level at 20 uM after 24 hrs by FITC annexin-V/PI staining based flow cytometry (reference value: 5.4%). The assay is classed as functional. Put shortly:
as §2

Assay [34] relates to MV4-11. Kind of assay: Induction of caspase-3/7 activation in human MV4-11 cells at 20 uM after 24 hrs. In kind it is functional, cell-based. Put shortly: as §4
For the next assay, the species on record is Homo sapiens. Put plainly: Inhibition of PI3K (unknown origin) assessed as reduction in kinase activity at 10 uM using ATP.
The target in assay [35] is CDK9/cyclin T1 (Homo sapiens) (UniProt O60563+P50750). Kind of assay: Inhibition of CDK9/cyclinT1 (unknown origin) assessed as reduction in kinase activity at 10 uM using ATP. In kind it is protein-complex assay.
The target in assay [36] is Serine/threonine-protein kinase mTOR (Homo sapiens) (UniProt P42345). Kind of assay: Inhibition of mTOR (unknown origin) assessed as reduction in kinase activity at 10 uM using ATP.
Assay [37] relates to MV4-11. Kind of assay: Reduction in cyclin D1 expression in human MV4-11 cells at 20 uM after 24 hrs by Western blotting method. In kind it is functional, cell-based. The method in brief:
as §3

The target of assay [38] is MAP kinase-interacting serine/threonine-protein kinase 2 (Homo sapiens, UniProt Q9HBH9). Kind of assay: Inhibition of Mnk2 (unknown origin) pre-incubated for 10 mins before eIF4E peptide substrate addition by ADP-Glo kinase assay.
Chain of MAP kinase-interacting serine/threonine-protein kinase 2 (Q9HBH9 whole entry): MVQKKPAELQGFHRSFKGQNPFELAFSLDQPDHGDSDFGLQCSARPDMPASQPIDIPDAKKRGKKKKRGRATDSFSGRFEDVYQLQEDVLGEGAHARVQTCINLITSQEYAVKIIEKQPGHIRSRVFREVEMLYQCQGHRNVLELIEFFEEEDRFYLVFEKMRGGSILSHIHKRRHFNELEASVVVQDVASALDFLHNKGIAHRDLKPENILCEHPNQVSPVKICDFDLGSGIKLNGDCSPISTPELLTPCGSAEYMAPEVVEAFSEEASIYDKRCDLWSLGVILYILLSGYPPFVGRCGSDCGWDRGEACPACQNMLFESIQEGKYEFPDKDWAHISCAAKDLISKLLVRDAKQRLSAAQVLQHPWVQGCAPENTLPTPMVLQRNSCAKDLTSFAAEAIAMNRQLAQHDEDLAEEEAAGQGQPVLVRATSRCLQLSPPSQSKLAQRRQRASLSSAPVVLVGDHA
The target in assay [39] is T1, MAP kinase-interacting serine/threonine-protein kinase 1. Put plainly: Inhibition of Mnk1 in human MV4-11 cells assessed as reduction in eIF4E Ser209 phosphorylation at 20 uM after 24 hrs by Western blotting method. In kind it is cell-based. The method in brief:
as §1
Target sequence in this assay (Q9BUB5 whole entry, looked up): as the sequence (Q9BUB5 whole entry, looked up) above

The subject of assay [40] is MV4-11. Kind of assay: Induction of cell cycle arrest in human MV4-11 cells assessed as accumulation at G2/M phase at 20 uM after 24 hrs by FITC propidium iodide staining based flow cytometry (reference value: 17.5%). The assay is classed as functional.
The test system of assay [41] is MV4-11. Kind of assay: Induction of apoptosis in human MV4-11 cells at 20 uM after 24 hrs by FITC annexin-V/PI staining based flow cytometry. In kind it is functional. Put shortly:
as §2

The source made the active and inactive calls. No cut-off for these calls is given here.

Chain of Serine/threonine-protein kinase pim-1 (Homo sapiens) (P11309 whole entry, looked up): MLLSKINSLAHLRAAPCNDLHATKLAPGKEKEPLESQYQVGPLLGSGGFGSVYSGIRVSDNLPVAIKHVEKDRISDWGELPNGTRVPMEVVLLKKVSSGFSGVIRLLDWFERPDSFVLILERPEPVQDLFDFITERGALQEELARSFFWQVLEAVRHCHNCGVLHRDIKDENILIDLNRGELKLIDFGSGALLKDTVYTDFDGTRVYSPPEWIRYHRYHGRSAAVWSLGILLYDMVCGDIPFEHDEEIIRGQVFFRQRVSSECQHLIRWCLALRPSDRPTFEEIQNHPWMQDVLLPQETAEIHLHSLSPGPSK
Chain of Mitogen-activated protein kinase 1 (Homo sapiens) (P28482 whole entry): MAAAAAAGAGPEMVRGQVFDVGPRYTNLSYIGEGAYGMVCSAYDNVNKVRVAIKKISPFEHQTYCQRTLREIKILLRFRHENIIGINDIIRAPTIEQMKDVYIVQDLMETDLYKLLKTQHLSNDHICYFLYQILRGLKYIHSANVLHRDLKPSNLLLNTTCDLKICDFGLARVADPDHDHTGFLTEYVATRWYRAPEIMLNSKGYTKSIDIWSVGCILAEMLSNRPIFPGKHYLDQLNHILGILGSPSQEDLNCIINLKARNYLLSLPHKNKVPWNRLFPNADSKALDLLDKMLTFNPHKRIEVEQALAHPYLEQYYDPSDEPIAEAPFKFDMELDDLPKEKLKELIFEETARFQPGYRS
Chain of RAC-alpha serine/threonine-protein kinase (Homo sapiens) (P31749 whole entry): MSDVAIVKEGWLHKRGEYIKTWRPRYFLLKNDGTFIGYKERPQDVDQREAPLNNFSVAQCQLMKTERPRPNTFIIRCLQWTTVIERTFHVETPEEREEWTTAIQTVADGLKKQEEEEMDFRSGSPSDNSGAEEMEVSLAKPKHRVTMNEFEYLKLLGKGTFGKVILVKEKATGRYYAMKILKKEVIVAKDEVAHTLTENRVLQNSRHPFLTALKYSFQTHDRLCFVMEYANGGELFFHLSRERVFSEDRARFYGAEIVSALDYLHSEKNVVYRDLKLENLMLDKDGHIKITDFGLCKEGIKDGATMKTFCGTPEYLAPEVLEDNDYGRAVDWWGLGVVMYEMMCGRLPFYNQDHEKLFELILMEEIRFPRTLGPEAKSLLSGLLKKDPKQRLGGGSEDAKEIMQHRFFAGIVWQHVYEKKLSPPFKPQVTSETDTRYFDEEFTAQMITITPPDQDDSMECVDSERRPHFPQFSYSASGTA

`Nc1ncnc2[nH]nc(Nc3ccc(F)cc3)c12`: the outcome in the assay on MV4-11 [1], in the assay on MV4-11 [3] and with MV4-11 [13] was Active. The Activity in the assay on MV4-11 [2] is 78.01%; with MV4-11 [4], 9.16%; with MV4-11 [5] it was 13%; with MV4-11 [7], 10.2%; in the assay on MV4-11 [9] it was 9.4%; with MV4-11 [10] it was 8.4%. In addition, the results for the Activity in the assay with MV4-11 [12], in the assay on MV4-11 [14] and in the assay with MV4-11 [15] were 72%, 0.3% and 12.52%, respectively. In addition, in the assay with MV4-11 [6], the 50% growth inhibitory concentration (GI50) was 4.88 µM. Besides, the outcome in the assay with MV4-11 [8] was inactive. For the same compound, in assay [11], the inhibition result is “Active”.
As for `COCCCNC(=O)c1sc2ncnc(Nc3cc(C)cn(C)c3=O)c2c1C`, the Activity in the assay on MV4-11 [16] worked out at 4.52%; in the assay with MV4-11 [18], 0.1%; in the assay with MV4-11 [23], 12.5%; with MV4-11 [26], 8.1%; with MV4-11 [30], 72.5%; in the assay with MV4-11 [31], 83.96%. In addition, the Activity was 11.4% with MV4-11 [33], 6.9% with MV4-11 [40] and 6% with MV4-11 [41]. Moreover, the inhibition entry (in assay [17]; in [19]; in assay [21]; in assay [22]; in assay [28]; in the assay filed under Homo sapiens) was “inactive” each time. The inhibition entry in assay [35] and in assay [36] was “inactive” in each case. This compound also gave a GI50 in the assay on MV4-11 [6] of 5.73 µM. Moreover, the result in the assay with MV4-11 [20], in the assay on MV4-11 [24] and in the assay with MV4-11 [34] was inactive. For the same compound, the inhibition in [25] was found to be 31%. Moreover, the Ki in [27] came out at 5 µM; in [38], 2.63 µM. In addition, the outcome in the assay on MV4-11 [29], with MV4-11 [32] and in the assay on MV4-11 [37] was Active. Further, the inhibition result in assay [39] is “Active”.
